Reference: ChEMBL document CHEMBL4689842, “EUbOPEN Chemogenomics Library wave 1” (2021)

Test system: Fibroblast
Assay: Multiplex assay against human fibroblast
Type: toxicity, cell-based
Outline: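 Cells were classed with CellPathfinder machine-learning gating, first as Hoechst high-intensity objects or normal cells, then (normal cells) as healthy, pyknosed or fragmented nuclei, and finally (pyknosed cells) as mitotic or apoptotic. Staining of live cells at seeding used Hoechst33342, BioTracker Green Microtubule Cytoskeleton Dye, MitoTracker Red and Annexin V Alexa Fluor 680, with imaging on a CQ1 microscope at 37°C and 5% CO2 after compound addition. Tubulin, mitochondrial-mass and membrane-permeability phenotypes are per cents of healthy-nucleus cells.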

[1] = 12 h, 1 µM, compound concentration 1 uM, replicate 1
[2] = 12 h, 1 µM, compound concentration 1 uM, replicate 2
[3] = 12 h, 10 µM, compound concentration 10 uM, replicate 1
[4] = 12 h, 10 µM, compound concentration 10 uM, replicate 2
[5] = 24 h, 1 µM, compound concentration 1 uM, replicate 1
[6] = 24 h, 1 µM, compound concentration 1 uM, replicate 2
[7] = 24 h, 10 µM, compound concentration 10 uM, replicate 1
[8] = 24 h, 10 µM, compound concentration 10 uM, replicate 2
[9] = 48 h, 1 µM, compound concentration 1 uM, replicate 1
[10] = 48 h, 1 µM, compound concentration 1 uM, replicate 2
[11] = 48 h, 10 µM, compound concentration 10 uM, replicate 1
[12] = 48 h, 10 µM, compound concentration 10 uM, replicate 2

C=C1/C(=C\C=C2/CCC[C@]3(C)[C@@H]([C@H](C)/C=C/[C@H](C)C(C)C)CC[C@@H]23)C[C@@H](O)C[C@@H]1O [DOXERCALCIFEROL]
Population Apoptotic (%) [1]: 63%
Population Fragmented Nuclei (%) [1]: 23%
Population Healthy Nuclei (%) [1]: 33%
Population Hoechst High Intensity Objects (%) [1]: 10%
Population Membrane Permeable-Phenotype (%) [1]: 10%
Population Mitochondria Different-Phenotype (%) [1]: 0%
Population Mitotic Cells (%) [1]: 36%
Population Normal (%) [1]: 89%
Population Pyknosed Nuclei (%) [1]: 42%
Population Tubulin-Different-Phenotype (%) [1]: 14%
Total Cell Count [1]: 94
Population Apoptotic (%) [2]: 40%
Population Fragmented Nuclei (%) [2]: 1%
Population Healthy Nuclei (%) [2]: 90%
Population Hoechst High Intensity Objects (%) [2]: 1%
Population Membrane Permeable-Phenotype (%) [2]: 5%
Population Mitochondria Different-Phenotype (%) [2]: 14%
Population Mitotic Cells (%) [2]: 60%
Population Normal (%) [2]: 98%
Population Pyknosed Nuclei (%) [2]: 8%
Population Tubulin-Different-Phenotype (%) [2]: 9%
Total Cell Count [2]: 111
Population Apoptotic (%) [3]: 30%
Population Fragmented Nuclei (%) [3]: 72%
Population Healthy Nuclei (%) [3]: 21%
Population Hoechst High Intensity Objects (%) [3]: 11%
Population Membrane Permeable-Phenotype (%) [3]: 4%
Population Mitochondria Different-Phenotype (%) [3]: 15%
Population Mitotic Cells (%) [3]: 69%
Population Normal (%) [3]: 88%
Population Pyknosed Nuclei (%) [3]: 5%
Population Tubulin-Different-Phenotype (%) [3]: 28%
Total Cell Count [3]: 247
Population Apoptotic (%) [4]: 0%
Population Fragmented Nuclei (%) [4]: 27%
Population Healthy Nuclei (%) [4]: 67%
Population Hoechst High Intensity Objects (%) [4]: 6%
Population Membrane Permeable-Phenotype (%) [4]: 2%
Population Mitochondria Different-Phenotype (%) [4]: 21%
Population Mitotic Cells (%) [4]: 100%
Population Normal (%) [4]: 93%
Population Tubulin-Different-Phenotype (%) [4]: 13%
Total Cell Count [4]: 61
Population Apoptotic (%) [5]: 38%
Population Fragmented Nuclei (%) [5]: 18%
Population Healthy Nuclei (%) [5]: 48%
Population Hoechst High Intensity Objects (%) [5]: 10%
Population Membrane Permeable-Phenotype (%) [5]: 22%
Population Mitochondria Different-Phenotype (%) [5]: 2%
Population Mitotic Cells (%) [5]: 61%
Population Normal (%) [5]: 89%
Population Pyknosed Nuclei (%) [5]: 34%
Population Tubulin-Different-Phenotype (%) [5]: 27%
Total Cell Count [5]: 112
Population Apoptotic (%) [6]: 42%
Population Fragmented Nuclei (%) [6]: 5%
Population Healthy Nuclei (%) [6]: 86%
Population Hoechst High Intensity Objects (%) [6]: 4%
Population Membrane Permeable-Phenotype (%) [6]: 4%
Population Mitochondria Different-Phenotype (%) [6]: 7%
Population Mitotic Cells (%) [6]: 57%
Population Normal (%) [6]: 95%
Population Pyknosed Nuclei (%) [6]: 8%
Population Tubulin-Different-Phenotype (%) [6]: 14%
Total Cell Count [6]: 157
Population Apoptotic (%) [7]: 69%
Population Fragmented Nuclei (%) [7]: 55%
Population Healthy Nuclei (%) [7]: 36%
Population Hoechst High Intensity Objects (%) [7]: 9%
Population Membrane Permeable-Phenotype (%) [7]: 12%
Population Mitochondria Different-Phenotype (%) [7]: 6%
Population Mitotic Cells (%) [7]: 30%
Population Normal (%) [7]: 90%
Population Pyknosed Nuclei (%) [7]: 8%
Population Tubulin-Different-Phenotype (%) [7]: 9%
Total Cell Count [7]: 304
Population Apoptotic (%) [8]: 33%
Population Fragmented Nuclei (%) [8]: 25%
Population Healthy Nuclei (%) [8]: 70%
Population Hoechst High Intensity Objects (%) [8]: 3%
Population Membrane Permeable-Phenotype (%) [8]: 1%
Population Mitochondria Different-Phenotype (%) [8]: 16%
Population Mitotic Cells (%) [8]: 66%
Population Normal (%) [8]: 96%
Population Pyknosed Nuclei (%) [8]: 4%
Population Tubulin-Different-Phenotype (%) [8]: 13%
Total Cell Count [8]: 83
Population Apoptotic (%) [9]: 66%
Population Fragmented Nuclei (%) [9]: 22%
Population Healthy Nuclei (%) [9]: 58%
Population Hoechst High Intensity Objects (%) [9]: 18%
Population Membrane Permeable-Phenotype (%) [9]: 21%
Population Mitochondria Different-Phenotype (%) [9]: 3%
Population Mitotic Cells (%) [9]: 33%
Population Normal (%) [9]: 81%
Population Pyknosed Nuclei (%) [9]: 18%
Population Tubulin-Different-Phenotype (%) [9]: 35%
Total Cell Count [9]: 118
Population Apoptotic (%) [10]: 0%
Population Fragmented Nuclei (%) [10]: 27%
Population Healthy Nuclei (%) [10]: 72%
Population Hoechst High Intensity Objects (%) [10]: 42%
Population Membrane Permeable-Phenotype (%) [10]: 17%
Population Mitochondria Different-Phenotype (%) [10]: 2%
Population Mitotic Cells (%) [10]: 0%
Population Normal (%) [10]: 57%
Population Pyknosed Nuclei (%) [10]: 0%
Population Tubulin-Different-Phenotype (%) [10]: 37%
Total Cell Count [10]: 165
Population Apoptotic (%) [11]: 86%
Population Fragmented Nuclei (%) [11]: 33%
Population Healthy Nuclei (%) [11]: 46%
Population Hoechst High Intensity Objects (%) [11]: 12%
Population Membrane Permeable-Phenotype (%) [11]: 23%
Population Mitochondria Different-Phenotype (%) [11]: 0%
Population Mitotic Cells (%) [11]: 13%
Population Normal (%) [11]: 87%
Population Pyknosed Nuclei (%) [11]: 19%
Population Tubulin-Different-Phenotype (%) [11]: 2%
Total Cell Count [11]: 351
Population Apoptotic (%) [12]: 100%
Population Fragmented Nuclei (%) [12]: 39%
Population Healthy Nuclei (%) [12]: 59%
Population Hoechst High Intensity Objects (%) [12]: 14%
Population Mitochondria Different-Phenotype (%) [12]: 1%
Population Mitotic Cells (%) [12]: 0%
Population Normal (%) [12]: 85%
Population Pyknosed Nuclei (%) [12]: 1%
Population Tubulin-Different-Phenotype (%) [12]: 49%
Total Cell Count [12]: 128

CCCn1c(=O)c2[nH]c(-c3cnn(Cc4cccc(C(F)(F)F)c4)c3)nc2n(CC)c1=O [GS 6201]
Population Apoptotic (%) [1]: 51%
Population Fragmented Nuclei (%) [1]: 26%
Population Healthy Nuclei (%) [1]: 32%
Population Hoechst High Intensity Objects (%) [1]: 11%
Population Membrane Permeable-Phenotype (%) [1]: 33%
Population Mitochondria Different-Phenotype (%) [1]: 14%
Population Mitotic Cells (%) [1]: 48%
Population Normal (%) [1]: 88%
Population Pyknosed Nuclei (%) [1]: 41%
Population Tubulin-Different-Phenotype (%) [1]: 59%
Total Cell Count [1]: 95
Population Apoptotic (%) [2]: 42%
Population Fragmented Nuclei (%) [2]: 4%
Population Healthy Nuclei (%) [2]: 88%
Population Hoechst High Intensity Objects (%) [2]: 2%
Population Membrane Permeable-Phenotype (%) [2]: 8%
Population Mitochondria Different-Phenotype (%) [2]: 9%
Population Mitotic Cells (%) [2]: 57%
Population Normal (%) [2]: 97%
Population Pyknosed Nuclei (%) [2]: 7%
Population Tubulin-Different-Phenotype (%) [2]: 28%
Total Cell Count [2]: 75
Population Apoptotic (%) [3]: 76%
Population Fragmented Nuclei (%) [3]: 48%
Population Healthy Nuclei (%) [3]: 18%
Population Hoechst High Intensity Objects (%) [3]: 31%
Population Membrane Permeable-Phenotype (%) [3]: 25%
Population Mitochondria Different-Phenotype (%) [3]: 17%
Population Mitotic Cells (%) [3]: 24%
Population Normal (%) [3]: 68%
Population Pyknosed Nuclei (%) [3]: 33%
Population Tubulin-Different-Phenotype (%) [3]: 46%
Total Cell Count [3]: 221
Population Apoptotic (%) [4]: 50%
Population Fragmented Nuclei (%) [4]: 17%
Population Healthy Nuclei (%) [4]: 77%
Population Hoechst High Intensity Objects (%) [4]: 5%
Population Membrane Permeable-Phenotype (%) [4]: 3%
Population Mitochondria Different-Phenotype (%) [4]: 20%
Population Mitotic Cells (%) [4]: 50%
Population Normal (%) [4]: 94%
Population Pyknosed Nuclei (%) [4]: 4%
Population Tubulin-Different-Phenotype (%) [4]: 10%
Total Cell Count [4]: 98
Population Apoptotic (%) [5]: 70%
Population Fragmented Nuclei (%) [5]: 21%
Population Healthy Nuclei (%) [5]: 42%
Population Hoechst High Intensity Objects (%) [5]: 20%
Population Membrane Permeable-Phenotype (%) [5]: 32%
Population Mitochondria Different-Phenotype (%) [5]: 10%
Population Mitotic Cells (%) [5]: 29%
Population Normal (%) [5]: 79%
Population Pyknosed Nuclei (%) [5]: 36%
Population Tubulin-Different-Phenotype (%) [5]: 82%
Total Cell Count [5]: 83
Population Apoptotic (%) [6]: 50%
Population Fragmented Nuclei (%) [6]: 5%
Population Healthy Nuclei (%) [6]: 90%
Population Hoechst High Intensity Objects (%) [6]: 4%
Population Membrane Permeable-Phenotype (%) [6]: 2%
Population Mitotic Cells (%) [6]: 50%
Population Normal (%) [6]: 95%
Population Pyknosed Nuclei (%) [6]: 4%
Population Tubulin-Different-Phenotype (%) [6]: 30%
Total Cell Count [6]: 81
Population Apoptotic (%) [7]: 87%
Population Fragmented Nuclei (%) [7]: 51%
Population Healthy Nuclei (%) [7]: 24%
Population Hoechst High Intensity Objects (%) [7]: 26%
Population Membrane Permeable-Phenotype (%) [7]: 29%
Population Mitochondria Different-Phenotype (%) [7]: 12%
Population Mitotic Cells (%) [7]: 12%
Population Normal (%) [7]: 73%
Population Pyknosed Nuclei (%) [7]: 23%
Population Tubulin-Different-Phenotype (%) [7]: 56%
Total Cell Count [7]: 224
Population Apoptotic (%) [8]: 50%
Population Fragmented Nuclei (%) [8]: 17%
Population Healthy Nuclei (%) [8]: 72%
Population Hoechst High Intensity Objects (%) [8]: 3%
Population Membrane Permeable-Phenotype (%) [8]: 5%
Population Mitochondria Different-Phenotype (%) [8]: 11%
Population Mitotic Cells (%) [8]: 50%
Population Normal (%) [8]: 96%
Population Pyknosed Nuclei (%) [8]: 10%
Population Tubulin-Different-Phenotype (%) [8]: 9%
Total Cell Count [8]: 139
Population Apoptotic (%) [9]: 69%
Population Fragmented Nuclei (%) [9]: 38%
Population Healthy Nuclei (%) [9]: 41%
Population Hoechst High Intensity Objects (%) [9]: 20%
Population Membrane Permeable-Phenotype (%) [9]: 25%
Population Mitochondria Different-Phenotype (%) [9]: 17%
Population Mitotic Cells (%) [9]: 30%
Population Normal (%) [9]: 79%
Population Pyknosed Nuclei (%) [9]: 19%
Population Tubulin-Different-Phenotype (%) [9]: 67%
Total Cell Count [9]: 84
Population Apoptotic (%) [10]: 100%
Population Fragmented Nuclei (%) [10]: 20%
Population Healthy Nuclei (%) [10]: 76%
Population Hoechst High Intensity Objects (%) [10]: 11%
Population Membrane Permeable-Phenotype (%) [10]: 13%
Population Mitochondria Different-Phenotype (%) [10]: 5%
Population Mitotic Cells (%) [10]: 0%
Population Normal (%) [10]: 89%
Population Pyknosed Nuclei (%) [10]: 3%
Population Tubulin-Different-Phenotype (%) [10]: 35%
Total Cell Count [10]: 100
Population Apoptotic (%) [11]: 84%
Population Fragmented Nuclei (%) [11]: 61%
Population Healthy Nuclei (%) [11]: 26%
Population Hoechst High Intensity Objects (%) [11]: 31%
Population Membrane Permeable-Phenotype (%) [11]: 41%
Population Mitochondria Different-Phenotype (%) [11]: 4%
Population Mitotic Cells (%) [11]: 15%
Population Normal (%) [11]: 68%
Population Pyknosed Nuclei (%) [11]: 11%
Population Tubulin-Different-Phenotype (%) [11]: 48%
Total Cell Count [11]: 234
Population Apoptotic (%) [12]: 0%
Population Fragmented Nuclei (%) [12]: 28%
Population Healthy Nuclei (%) [12]: 67%
Population Hoechst High Intensity Objects (%) [12]: 11%
Population Membrane Permeable-Phenotype (%) [12]: 12%
Population Mitochondria Different-Phenotype (%) [12]: 1%
Population Mitotic Cells (%) [12]: 100%
Population Normal (%) [12]: 88%
Population Pyknosed Nuclei (%) [12]: 4%
Population Tubulin-Different-Phenotype (%) [12]: 63%
Total Cell Count [12]: 109
